# Data reported in ChEMBL document CHEMBL3739303, “Targeting the Src Homology 2 (SH2) Domain of Signal Transducer and Activator of Transcription 6 (STAT6) with Cell-Permeable, Phosphatase-Stable Phosphopeptide Mimics Potently Inhibits Tyr641 Phosphorylation and Transcriptional Activity” (J Med Chem, 2015).
# Active and inactive are the calls of the source. The rule behind the calls is not given here.
# Tests used:
# [1] = molecular target: T1, Signal transducer and activator of transcription 6 (Homo sapiens) (UniProt P42226); experiment: Inhibition of IL-13-stimulated STAT6 SH2 domain phosphorylation in human Beas-2B cells assessed as inhibition of CCL26 mRNA expression preincubated for 2 hrs followed by stimulation with IL-13 for 24 hrs by RT-PCR analysis
# T1 sequence (whole entry): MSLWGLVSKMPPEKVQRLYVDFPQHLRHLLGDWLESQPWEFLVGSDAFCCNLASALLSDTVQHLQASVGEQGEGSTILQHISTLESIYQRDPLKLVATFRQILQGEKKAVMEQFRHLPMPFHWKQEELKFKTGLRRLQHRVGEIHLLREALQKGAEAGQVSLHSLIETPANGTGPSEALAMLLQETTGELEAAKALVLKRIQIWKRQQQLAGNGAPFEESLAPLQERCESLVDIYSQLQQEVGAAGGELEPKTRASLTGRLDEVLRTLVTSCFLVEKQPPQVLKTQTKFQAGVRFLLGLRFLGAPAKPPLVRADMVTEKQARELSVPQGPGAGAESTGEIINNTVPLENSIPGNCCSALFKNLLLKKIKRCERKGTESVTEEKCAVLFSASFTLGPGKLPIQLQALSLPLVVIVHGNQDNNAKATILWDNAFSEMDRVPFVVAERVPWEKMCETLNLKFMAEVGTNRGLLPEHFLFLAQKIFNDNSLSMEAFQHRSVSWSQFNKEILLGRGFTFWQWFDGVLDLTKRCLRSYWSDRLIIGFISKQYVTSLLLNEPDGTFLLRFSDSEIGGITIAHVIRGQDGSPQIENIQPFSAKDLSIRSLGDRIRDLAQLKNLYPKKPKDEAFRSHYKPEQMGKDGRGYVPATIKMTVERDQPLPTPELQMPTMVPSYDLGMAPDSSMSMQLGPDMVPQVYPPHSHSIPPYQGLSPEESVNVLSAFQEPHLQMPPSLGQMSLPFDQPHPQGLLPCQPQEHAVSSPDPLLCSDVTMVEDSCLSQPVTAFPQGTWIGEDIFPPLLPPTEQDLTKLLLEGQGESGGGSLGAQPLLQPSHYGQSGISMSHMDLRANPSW
# [2] = molecular target: T2, Signal transducer and transcription activator 6 (Mus musculus) (UniProt P52633); experiment: Inhibition of IL4-induced STAT6 phosphorylation at Y641 in CD4+ T lymphocytes isolated from C57BL/6J mouse preincubated for 2 hrs followed by activation with plate-bound anti-CD3/anti-CD28 and IL4 for 15 mins by Western blot analysis; format: cell-based
# T2 sequence (whole entry): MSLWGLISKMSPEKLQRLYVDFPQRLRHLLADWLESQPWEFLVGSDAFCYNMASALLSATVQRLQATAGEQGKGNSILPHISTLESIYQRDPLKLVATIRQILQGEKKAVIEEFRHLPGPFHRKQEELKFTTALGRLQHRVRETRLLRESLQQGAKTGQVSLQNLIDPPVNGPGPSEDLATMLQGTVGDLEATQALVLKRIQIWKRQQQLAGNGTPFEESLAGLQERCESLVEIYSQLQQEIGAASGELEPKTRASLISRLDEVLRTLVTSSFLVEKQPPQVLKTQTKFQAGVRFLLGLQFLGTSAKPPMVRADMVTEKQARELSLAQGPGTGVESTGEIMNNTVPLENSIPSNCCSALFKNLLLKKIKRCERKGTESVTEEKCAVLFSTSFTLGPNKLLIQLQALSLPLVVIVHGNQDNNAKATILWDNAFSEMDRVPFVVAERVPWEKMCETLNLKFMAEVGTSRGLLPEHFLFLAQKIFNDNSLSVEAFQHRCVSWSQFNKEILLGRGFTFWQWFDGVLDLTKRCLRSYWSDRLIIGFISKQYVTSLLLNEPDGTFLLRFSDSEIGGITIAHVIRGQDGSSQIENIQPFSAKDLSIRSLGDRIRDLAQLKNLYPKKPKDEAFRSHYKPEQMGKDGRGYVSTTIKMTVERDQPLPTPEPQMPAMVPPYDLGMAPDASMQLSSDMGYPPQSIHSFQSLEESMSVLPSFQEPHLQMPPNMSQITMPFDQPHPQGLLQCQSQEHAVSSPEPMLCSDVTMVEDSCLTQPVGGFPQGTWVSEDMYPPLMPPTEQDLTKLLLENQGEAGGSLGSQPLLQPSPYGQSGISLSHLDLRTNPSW
# How it was run: (§1)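 CD4+ T cells from C57BL/6J mice, sorted by AutoMACS; activated 15 min with plate-bound anti-CD3 and/or anti-CD28 with IL-2, IL-6 or IL-4; lysed with protease inhibitors plus 10 mM NaF and 1 mM Na3VO4; Bradford-normalised immunoblots for pSTAT1 (Tyr701), pSTAT5 (Tyr694), pSTAT6 (Tyr641) and total STATs.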
# [3] = molecular target: T1, Signal transducer and activator of transcription 6 (Homo sapiens); experiment: Inhibition of IL-13-stimulated STAT6 SH2 domain phosphorylation in human Beas-2B cells assessed as inhibition of CCL26 mRNA expression at 100 nM preincubated for 2 hrs followed by stimulation with IL-13 for 24 hrs by RT-PCR analysis relative to control
# [4] = molecular target: T3, Signal transducer and activator of transcription 1 (Mus musculus) (UniProt P42225); experiment: Inhibition of IL6-induced STAT1 phosphorylation at Y701 in CD4+ T lymphocytes isolated from C57BL/6J mouse preincubated for 2 hrs followed by activation with plate-bound anti-CD3/anti-CD28 and IL6 for 15 mins by Western blot analysis; format: cell-based
# T3 sequence (whole entry): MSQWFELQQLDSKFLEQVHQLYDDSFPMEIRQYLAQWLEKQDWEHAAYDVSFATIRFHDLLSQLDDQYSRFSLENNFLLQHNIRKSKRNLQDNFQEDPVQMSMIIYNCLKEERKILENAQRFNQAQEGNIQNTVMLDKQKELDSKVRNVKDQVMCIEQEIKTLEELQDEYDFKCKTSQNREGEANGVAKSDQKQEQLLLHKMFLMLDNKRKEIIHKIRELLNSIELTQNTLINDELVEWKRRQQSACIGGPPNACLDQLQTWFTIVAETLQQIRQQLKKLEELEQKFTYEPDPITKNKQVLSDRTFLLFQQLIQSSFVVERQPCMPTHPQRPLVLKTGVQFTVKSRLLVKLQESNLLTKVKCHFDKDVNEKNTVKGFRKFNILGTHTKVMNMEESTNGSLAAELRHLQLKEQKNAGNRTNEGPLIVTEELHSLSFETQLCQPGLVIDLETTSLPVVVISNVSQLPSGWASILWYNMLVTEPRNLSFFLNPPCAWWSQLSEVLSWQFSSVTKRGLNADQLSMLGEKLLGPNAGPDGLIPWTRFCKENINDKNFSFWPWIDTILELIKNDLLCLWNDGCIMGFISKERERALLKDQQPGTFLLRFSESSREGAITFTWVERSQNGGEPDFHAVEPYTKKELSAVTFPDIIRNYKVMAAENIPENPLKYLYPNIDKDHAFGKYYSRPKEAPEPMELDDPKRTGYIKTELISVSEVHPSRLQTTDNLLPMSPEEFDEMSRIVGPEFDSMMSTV
# How it was run: as §1
# [5] = molecular target: Signal transducer and activator of transcription 3 (Mus musculus) (UniProt P42227); experiment: Inhibition of IL6-induced STAT3 phosphorylation at S727 in CD4+ T lymphocytes isolated from C57BL/6J mouse preincubated for 2 hrs followed by activation with plate-bound anti-CD3/anti-CD28 for 15 mins by Western blot analysis
# Mus musculus = species: Mus musculus; experiment: Inhibition of IL2-induced STAT5 phosphorylation at Y694 in CD4+ T lymphocytes isolated from C57BL/6J mouse at 0.5 to 5 uM preincubated for 2 hrs followed by activation with plate-bound anti-CD3/anti-CD28 and IL2 for 15 mins by Western blot analysis; format: cell-based
# How it was run: as §1
# [6] = molecular target: T1, Signal transducer and activator of transcription 6 (Homo sapiens); experiment: Inhibition of IL4-induced STAT6 phosphorylation in human MDA-MB-468 cells at 0.1 to 5 uM incubated for 2 hrs followed by stimulation with IL4 for 1 hr by Western blot assay; format: cell-based
# How it was run: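 MDA-MB-468 breast cancer cells serum-starved, treated with prodrugs, then IL-4 stimulated; pSTAT6 read by Western blot.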
# [7] = Cytotoxicity against human BEAS2B cells assessed as cell viability at <=1 uM after 72 hrs by MTS assay; format: cell-based; settings: beas-2b
# How it was run: (§2)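 Beas-2B seeded at 2000 cells/well; 10 mM DMSO stocks serially diluted in DMSO and equal amounts added to cultures; 72 h at 37 °C; medium replaced by 1:5 MTS/PBS, 1 h further incubation; viable cells read as optical density at 490 nm.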
# [8] = molecular target: T1, Signal transducer and activator of transcription 6 (Homo sapiens); experiment: Inhibition of IL4-induced STAT6 phosphorylation at tyrosine 641 in human Beas-2B cells at 100 to 500 nM incubated for 2 hrs followed by stimulation with IL4 for 1 hr by Western blot assay; format: cell-based
# How it was run: (§3)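 Beas-2B seeded at 3.0 × 10^5 cells/well the day before; prodrugs from DMSO stocks added to final concentrations for 2 h, then IL-4 (2 ng/mL) for 1 h. PBS-washed cells lysed with PMSF, protein by modified Lowry; blots blocked in 3% BSA/TBST, probed for pSTAT6 (Tyr641), stripped and reprobed for total STAT6; ECL on X-ray film.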
# [9] = molecular target: T1, Signal transducer and activator of transcription 6 (Homo sapiens); experiment: Inhibition of IL4-stimulated STAT6 phosphorylation at tyrosine 641 in human Beas-2B cells at 0.025 to 5 uM incubated for 2 hrs followed by stimulation with IL4 for 1 hr by Western blot assay; format: cell-based
# How it was run: as §3
# [10] = Cytotoxicity against human BEAS2B cells assessed as cell viability after 72 hrs by MTS assay; format: cell-based; settings: beas-2b
# How it was run: as §2
# [11] = molecular target: T1, Signal transducer and activator of transcription 6 (Homo sapiens); experiment: Inhibition of IL4-induced STAT6 phosphorylation at tyrosine 641 in human Beas-2B cells at 0.05 to 5 uM incubated for 2 hrs followed by stimulation with IL4 for 1 hr by Western blot assay; format: cell-based
# How it was run: as §3
# [12] = molecular target: RAC-alpha serine/threonine-protein kinase (Homo sapiens) (UniProt P31749); experiment: Inhibition of EGF-induced AKT phosphorylation at S473 in human MDA-MB-468 cells at 100 nM incubated for 2 hrs followed by stimulation with EGF for 1 hr by Western blot assay; format: cell-based
# [13] = molecular target: RAC-alpha serine/threonine-protein kinase (Homo sapiens) (UniProt P31749); experiment: Inhibition of EGF-induced AKT phosphorylation at S473 in human MDA-MB-468 cells at 5 uM incubated for 2 hrs followed by stimulation with EGF for 1 hr by Western blot assay; format: cell-based
# [14] = molecular target: T1, Signal transducer and activator of transcription 6 (Homo sapiens); experiment: Inhibition of IL4-induced STAT6 phosphorylation at tyrosine 641 in human Beas-2B cells at 50 to 100 nM incubated for 2 hrs followed by stimulation with IL4 for 1 hr by Western blot assay; format: cell-based
# How it was run: as §3
# Signal transducer and activator of transcription 3 (Mus musculus), sequence (P42227 whole entry): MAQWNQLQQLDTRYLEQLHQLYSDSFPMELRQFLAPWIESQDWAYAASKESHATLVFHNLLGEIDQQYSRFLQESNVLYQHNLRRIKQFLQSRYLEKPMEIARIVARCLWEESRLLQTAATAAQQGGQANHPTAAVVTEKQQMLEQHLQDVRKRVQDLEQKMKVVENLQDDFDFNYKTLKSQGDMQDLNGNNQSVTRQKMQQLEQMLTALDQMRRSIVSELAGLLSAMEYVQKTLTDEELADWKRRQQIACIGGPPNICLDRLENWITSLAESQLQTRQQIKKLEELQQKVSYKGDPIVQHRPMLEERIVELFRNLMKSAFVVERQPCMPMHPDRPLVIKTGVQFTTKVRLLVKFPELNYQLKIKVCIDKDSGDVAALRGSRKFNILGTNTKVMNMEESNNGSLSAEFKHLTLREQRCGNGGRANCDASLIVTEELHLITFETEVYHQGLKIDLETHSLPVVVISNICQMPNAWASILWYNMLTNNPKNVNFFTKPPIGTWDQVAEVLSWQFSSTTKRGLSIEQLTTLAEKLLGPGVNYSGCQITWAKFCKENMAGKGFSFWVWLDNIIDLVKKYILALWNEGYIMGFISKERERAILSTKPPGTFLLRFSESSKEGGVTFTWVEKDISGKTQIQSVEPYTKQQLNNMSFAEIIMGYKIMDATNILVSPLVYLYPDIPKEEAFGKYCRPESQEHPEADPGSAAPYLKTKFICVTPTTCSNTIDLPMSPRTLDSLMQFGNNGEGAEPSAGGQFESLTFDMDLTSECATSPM
# RAC-alpha serine/threonine-protein kinase (Homo sapiens), sequence (P31749 whole entry): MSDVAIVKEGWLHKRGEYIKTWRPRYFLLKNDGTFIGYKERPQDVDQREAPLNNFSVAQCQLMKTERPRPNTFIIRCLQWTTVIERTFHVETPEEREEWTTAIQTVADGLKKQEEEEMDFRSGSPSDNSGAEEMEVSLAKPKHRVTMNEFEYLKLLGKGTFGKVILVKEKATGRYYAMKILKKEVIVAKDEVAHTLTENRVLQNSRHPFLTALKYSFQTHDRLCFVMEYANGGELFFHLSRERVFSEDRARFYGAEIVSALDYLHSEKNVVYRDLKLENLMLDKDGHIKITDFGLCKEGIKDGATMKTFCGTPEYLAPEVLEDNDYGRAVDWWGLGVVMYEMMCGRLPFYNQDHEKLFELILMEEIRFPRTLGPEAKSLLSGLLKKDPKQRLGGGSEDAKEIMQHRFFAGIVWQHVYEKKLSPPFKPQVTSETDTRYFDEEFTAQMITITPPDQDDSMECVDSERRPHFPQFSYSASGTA
Compound,inhibition [1],inhibition [2],inhibition [3] [%],inhibition [4],inhibition [5],inhibition (Mus musculus),inhibition [6],Activity [7],inhibition [8],inhibition [9],Activity [10],inhibition [11],inhibition [12],inhibition [13],inhibition [14]
CC(C)(C)C(=O)OCOP(=O)(OCOC(=O)C(C)(C)C)C(F)(F)c1ccc(/C=C/C(=O)N[C@H](C(=O)N2CCC[C@H]2C(=O)N(c2ccccc2)c2ccc(I)cc2)C(C)(C)C)cc1,Dose-dependent effect,inactive,> 50,inactive,inactive,,,,,,,,,,
CC(C)(C)C(=O)OCOP(=O)(OCOC(=O)C(C)(C)C)C(F)(F)c1ccc(/C=C/C(=O)N[C@H](C(=O)N2CCC[C@H]2C(=O)N(c2ccccc2)c2ccccc2)C(C)(C)C)cc1,,Active,,inactive,inactive,Active,Active,Non-toxic,Active,,,,,,
C/C(=C\C(=O)N[C@H](C(=O)N1CCC[C@H]1C(=O)N(C)C1CCCCC1)C(C)(C)C)c1ccc(C(F)(F)P(=O)(OCOC(=O)C(C)(C)C)OCOC(=O)C(C)(C)C)cc1,,Active,,inactive,inactive,Active,,,,Active,Non-toxic,,,,
CC(C)(C)C(=O)OCOP(=O)(OCOC(=O)C(C)(C)C)C(F)(F)c1ccc(/C=C/C(=O)N[C@H](C(=O)N2CCC[C@H]2C(=O)Nc2ccccc2)C(C)(C)C)cc1,,Active,,inactive,inactive,inactive,,,,,Toxic,Active,Active,,
CN(C(=O)[C@@H]1CCCN1C(=O)[C@@H](NC(=O)/C=C/c1ccc(C(F)(F)P(=O)(OCOC(=O)C(C)(C)C)OCOC(=O)C(C)(C)C)cc1)C(C)(C)C)c1ccccc1,,Active,,inactive,inactive,Active,Active,Non-toxic,,,Non-toxic,,,Active,Active
